What was measured:
Format in all cases: functional
SF-268 = test: Cytotoxicity against human SF268 cells assessed as cell growth at 0.01 uM after 48 hrs by sulforhodamine B assay; settings: SF-268, 48 h, read-out: Activity
HT-29 = test: Cytotoxicity against human HT-29 cells assessed as cell growth at 0.001 uM after 48 hrs by sulforhodamine B assay; settings: HT-29, 48 h, read-out: Activity
KM12 = test: Cytotoxicity against human KM12 cells assessed as cell growth at 0.01 uM after 48 hrs by sulforhodamine B assay; settings: KM12, 48 h, read-out: Activity
OVCAR-8 [1] = test: Growth inhibition of human OVCAR8 cells after 48 hrs by sulforhodamine B assay; settings: OVCAR-8, 48 h; for CC50: read-out: LC50 (the source's name)
How it was run: (§1)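 NCI 60-cell screen, five-dose mode. Cells grown in RPMI 1640 with 5% FBS and 2 mM L-glutamine and plated at 5000-40,000 cells/well according to doubling time. After 24 h preincubation, a Tz plate was TCA-fixed. Five concentrations (10-fold or 1/2 log dilutions) were applied for 48 h at 37 °C. SRB staining read at 515 nm. IC50 taken from [(Ti-Tz)/(C-Tz)]×100 = 50.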

UACC-257 = test: Cytotoxicity against human UACC257 cells assessed as cell growth at 0.001 uM after 48 hrs by sulforhodamine B assay; settings: UACC-257, 48 h, read-out: Activity
OVCAR-5 = test: Growth inhibition of human OVCAR5 cells after 48 hrs by sulforhodamine B assay; settings: OVCAR-5, 48 h; for CC50: read-out: LC50 (the source's name); how it was run: as §1
SF-539 = test: Cytotoxicity against human SF539 cells assessed as cell growth at 10 uM after 48 hrs by sulforhodamine B assay; settings: SF-539, 48 h, read-out: Activity
OVCAR-8 [2] = test: Cytotoxicity against human OVCAR8 cells assessed as cell growth at 10 uM; settings: read-out: Activity
How it was run: (§2)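 NCI-60 screen: cells grown in RPMI 1640 with 5% FBS and 2 mM L-glutamine, plated at 5000–40,000 cells/well according to doubling time, and preincubated 24 h at 37 °C, 5% CO2. The single 10 µM dose (DMSO stock) was added, then incubated 48 h. Cells were TCA-fixed and stained with 0.4% SRB, read at 515 nm, and growth % calculated against time-zero and control plates.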

MOLT-4 = test: Cytotoxicity against human MOLT4 cells assessed as cell growth at 0.001 uM after 48 hrs by sulforhodamine B assay; settings: MOLT-4, 48 h, read-out: Activity
NCI-H23 = test: Growth inhibition of human NCI-H23 cells after 48 hrs by sulforhodamine B assay; settings: NCI-H23, 48 h; for CC50: read-out: LC50 (the source's name); how it was run: as §1
EKVX = test: Cytotoxicity against human EKVX cells assessed as cell growth at 10 uM after 48 hrs by sulforhodamine B assay; settings: read-out: Activity
SF-295 = test: Cytotoxicity against human SF295 cells assessed as cell growth at 0.01 uM after 48 hrs by sulforhodamine B assay; settings: SF-295, 48 h, read-out: Activity
UO-31 = test: Cytotoxicity against human UO31 cells assessed as cell growth at 0.01 uM after 48 hrs by sulforhodamine B assay; settings: UO-31, 48 h, read-out: Activity
LOX IMVI = test: Cytotoxicity against human LOXIMVI cells assessed as cell growth at 10 uM; settings: read-out: Activity; how it was run: as §2
SNB-75 [3] = test: Cytotoxicity against human SNB75 cells assessed as cell growth at 10 uM after 48 hrs by sulforhodamine B assay; settings: SNB-75, 48 h, read-out: Activity
PC-3 = test: Cytotoxicity against human PC3 cells assessed as cell growth at 0.001 uM after 48 hrs by sulforhodamine B assay; settings: PC-3, 48 h, read-out: Activity
OVCAR-8 [4] = test: Cytotoxicity against human OVCAR8 cells assessed as cell growth at 100 nM after 48 hrs by sulforhodamine B assay; settings: OVCAR-8, 48 h, read-out: Activity
MDA-MB-231 [5] = test: Cytotoxicity against human MDA-MB-231 cells assessed as cell growth at 10 uM; settings: read-out: Activity; how it was run: as §2
MDA-MB-231 [6] = test: Growth inhibition of human MDA-MB-231 cells after 48 hrs by sulforhodamine B assay; settings: MDA-MB-231, 48 h; how it was run: as §1
A498 = test: Cytotoxicity against human A498 cells assessed as cell growth at 0.001 uM after 48 hrs by sulforhodamine B assay; settings: A498, 48 h, read-out: Activity
How it was run: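 NCI-60 five-dose screen. Cells were grown in RPMI 1640 with 5% FBS and 2 mM L-glutamine, plated at 5000–40,000 cells/well and preincubated for 24 h. Time-zero plates were TCA-fixed. DMSO-solubilized drug was added at five concentrations (10-fold or ½-log serial dilutions) for 48 h at 37 °C, 5% CO2. Cells were TCA-fixed, stained with 0.4% SRB and read at 515 nm. Percent growth used time-zero, control and test absorbances.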

HOP-62 = test: Cytotoxicity against human HOP62 cells assessed as cell growth at 10 uM; settings: read-out: Activity
How it was run: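 Single-dose NCI-60 screen at 10 µM. Cells were grown in RPMI 1640 with 5% FBS and 2 mM L-glutamine, then treated for 48 h at 37 °C. Protein was measured by SRB staining with absorbance at 515 nm. Percentage growth was recorded, and inhibition percentage was calculated as 100 minus growth percentage.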

M14 = test: Cytotoxicity against human M14 cells assessed as cell growth at 10 uM; settings: read-out: Activity; how it was run: as §2
HL-60(TB) = test: Cytotoxicity against human HL-60(TB) cells assessed as cell growth at 10 uM; settings: read-out: Activity
How it was run: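 NCI 60-cell panel screen at a single concentration of 10 µM. Cells are grown in RPMI 1640 with 5% FBS and 2 mM L-glutamine and read by SRB protein staining at 515 nm. Percent growth is measured relative to time-zero and untreated controls; inhibition % is 100 minus growth %.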

OVCAR-4 = test: Cytotoxicity against human OVCAR4 cells assessed as cell growth at 1 uM after 48 hrs by sulforhodamine B assay; settings: OVCAR-4, 48 h, read-out: Activity
CAKI-1 = test: Growth inhibition of human Caki1 cells after 48 hrs by sulforhodamine B assay; settings: CAKI-1, 48 h; for CC50: read-out: LC50 (the source's name)
How it was run: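 NCI five-dose SRB assay in RPMI 1640 with 5% FBS and 2 mM L-glutamine. Cells were preincubated 24 h, then exposed 48 h at 37 °C to five concentrations (10-fold or half-log serial dilutions from DMSO stocks). TCA fixation, SRB staining, and absorbance at 515 nm followed. IC50 was taken where [(Ti−Tz)/(C−Tz)]×100 = 50, with Tz as time-zero cell density.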

NCI-H226 = test: Cytotoxicity against human NCI-H226 cells assessed as cell growth at 10 uM; settings: read-out: Activity; how it was run: as §2
SNB-75 [7] = test: Growth inhibition of human SNB75 cells after 48 hrs by sulforhodamine B assay; settings: SNB-75, 48 h; for CC50: read-out: LC50 (the source's name); how it was run: as §1

Row | SMILES | growth at 0.01 µM (SF-268) | growth at 0.001 µM (HT-29) | growth at 0.01 µM (KM12) | GI50 (OVCAR-8 [1]) | TGI (OVCAR-8 [1]) | CC50 (OVCAR-8 [1]) | growth at 0.001 µM (UACC-257) | GI50 (OVCAR-5) | TGI (OVCAR-5) | CC50 (OVCAR-5) | growth at 10 µM (SF-539) | growth at 10 µM (OVCAR-8 [2]) | growth at 0.001 µM (MOLT-4) | GI50 (NCI-H23) | TGI (NCI-H23) | CC50 (NCI-H23) | growth at 10 µM (EKVX) | growth at 0.01 µM (SF-295) | growth at 0.01 µM (UO-31) | growth at 10 µM (LOX IMVI) | further results
1 | COc1cc(C)cc(-c2nn(CC#N)cc2-c2ccnc(-c3ccc(N(C)C)cc3)c2)c1 | 90% | 103% | 89% | 0.522 µM | 41.6 µM | > 100 µM | 90% | 3.98 µM | > 100 µM | > 100 µM | -38% | 12% | 102% | 0.514 µM | > 100 µM | > 100 µM | 23% | 94% | 92% | 5.2% | growth at 10 µM (SNB-75 [3]): -8%; growth at 0.001 µM (PC-3): 97%; growth at 0.1 µM (OVCAR-8 [4]): 32%; growth at 10 µM (MDA-MB-231 [5]): -2.19%; GI50 (MDA-MB-231 [6]): 1.09 µM; LC50 (MDA-MB-231 [6]): > 100 µM; growth at 0.001 µM (A498): 91%; growth at 10 µM (HOP-62): 18.9%; growth at 10 µM (M14): -10%; growth at 10 µM (HL-60(TB)): 1.48%; growth at 1 µM (OVCAR-4): 21%; GI50 (CAKI-1): 0.345 µM; TGI (CAKI-1): 18.2 µM; CC50 (CAKI-1): > 100 µM; growth at 10 µM (NCI-H226): 24.9%; GI50 (SNB-75 [7]): 0.286 µM; TGI (SNB-75 [7]): 0.848 µM; CC50 (SNB-75 [7]): > 100 µM
2 | COc1cc(C)cc(-c2nn(CC#N)cc2-c2ccc(-c3cccc(C(C)=O)c3)nc2)c1 | 94% | 95% | 96% | 3.16 µM | 35.2 µM | > 100 µM | 94% | 2.43 µM | 33.9 µM | > 100 µM | -48% | 31.4% | 97% | 3.45 µM | 84 µM | > 100 µM | -10% | 98% | 86% | 25.4% | growth at 10 µM (SNB-75 [3]): -36%; growth at 0.001 µM (PC-3): 94%; growth at 0.1 µM (OVCAR-8 [4]): 86%; growth at 10 µM (MDA-MB-231 [5]): 34.8%; GI50 (MDA-MB-231 [6]): 3.04 µM; LC50 (MDA-MB-231 [6]): > 100 µM; TGI (MDA-MB-231 [6]): > 100 µM; growth at 0.001 µM (A498): 76%; growth at 10 µM (HOP-62): 32.1%; growth at 10 µM (M14): 6.52%; growth at 10 µM (HL-60(TB)): 8.33%; growth at 1 µM (OVCAR-4): 19%; GI50 (CAKI-1): 1.91 µM; TGI (CAKI-1): 10.5 µM; CC50 (CAKI-1): > 100 µM; growth at 10 µM (NCI-H226): 47.8%; GI50 (SNB-75 [7]): 1.96 µM; TGI (SNB-75 [7]): 6.24 µM; CC50 (SNB-75 [7]): > 100 µM
3 | Cc1cc(O)cc(-c2nn(CC#N)cc2-c2ccnc(-c3ccc(Oc4ccccc4)cc3)c2)c1 | 91% | 95% | 94% | 2.08 µM | 5.54 µM | 21.9 µM | 95% | 4.84 µM | 19.2 µM | 48.3 µM | -85% | 37.2% | 99% | 1.94 µM | 3.97 µM | 8.13 µM | -41% | 94% | 85% | 16.6% | growth at 10 µM (SNB-75 [3]): -98%; growth at 0.001 µM (PC-3): 98%; growth at 0.1 µM (OVCAR-8 [4]): 87%; growth at 10 µM (MDA-MB-231 [5]): 46.7%; GI50 (MDA-MB-231 [6]): 2.28 µM; LC50 (MDA-MB-231 [6]): 57.7 µM; TGI (MDA-MB-231 [6]): 7.33 µM; growth at 0.001 µM (A498): 88%; growth at 10 µM (HOP-62): 99.3%; growth at 10 µM (M14): 55.1%; growth at 10 µM (HL-60(TB)): 44.3%; growth at 1 µM (OVCAR-4): 21%; GI50 (CAKI-1): 1.8 µM; TGI (CAKI-1): 5.78 µM; CC50 (CAKI-1): 41 µM; growth at 10 µM (NCI-H226): 70.3%; GI50 (SNB-75 [7]): 3.82 µM; TGI (SNB-75 [7]): 17.1 µM; CC50 (SNB-75 [7]): 42 µM
